Measured values reported in ChEMBL document CHEMBL1139341 (J Med Chem, 2009).
Activity calls are given as the source filed them. The calls are words filed in the database; no cut-off is given here. Starred links: 1 amine or outer side, 2 acyl side, 3 side chain; linkers in the order of their positions; H or OH if unused. Positions of bridges follow the written chain, without caps; N, C: chain ends. Non-standard residues stand in square brackets, D forms with d. Residues, ends and D or L forms follow the SMILES beside them. Phe(Nα-(CH2)3CO) = O=C([C@H](Cc1ccccc1)N(CCCC(=O)[*:3])[*:1])[*:2]; N(2-aminoethyl)Phe = O=C([C@H](Cc1ccccc1)N(CCN[*:3])[*:1])[*:2]

How the values were obtained:
[1] = target: Somatostatin receptor type 1 (Homo sapiens, UniProt P30872); experiment: Displacement of [125I]-[Leu8, DTrp22, Tyr25]-somatostatin-28 from human recombinant sst1 receptor expressed in chinese hamster CCL39 cells; format: cell-based
In short: (§1)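 Competitive displacement on membrane pellet sections from cells expressing each human sst subtype. The radioligand was [¹²⁵I]-[Leu⁸,D-Trp²²,Tyr²⁵]-somatostatin-28 at 15000 cpm/100 µL. Unlabeled compounds were tested from 0.1 to 1,000 nmol/L, with somatostatin-28 run in parallel over the same range. IC₅₀ was calculated from displacement.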

[2] = target: Somatostatin receptor type 2 (Homo sapiens, UniProt P30874); experiment: Displacement of [125I]-[Leu8, DTrp22, Tyr25]-somatostatin-28 from human recombinant sst2 receptor expressed in chinese hamster CCL39 cells; format: cell-based; in short: as §1
[3] = target: Somatostatin receptor type 3 (Homo sapiens, UniProt P32745); experiment: Displacement of [125I]-[Leu8, DTrp22, Tyr25]-somatostatin-28 from human recombinant sst3 receptor expressed in chinese hamster CCL39 cells; format: cell-based; in short: as §1
[4] = target: Somatostatin receptor type 4 (Homo sapiens, UniProt P31391); experiment: Displacement of [125I]-[Leu8, DTrp22, Tyr25]-somatostatin-28 from human recombinant sst4 receptor expressed in chinese hamster CCL39 cells; format: cell-based; in short: as §1
[5] = target: T1, Somatostatin receptor type 5 (Homo sapiens, UniProt P35346); experiment: Displacement of [125I]-[Leu8, DTrp22, Tyr25]-somatostatin-28 from human recombinant sst5 receptor expressed in chinese hamster CCL39 cells; format: cell-based; in short: as §1
[6] = target: T1, Somatostatin receptor type 5; experiment: Agonist activity at human recombinant sst5 receptor expressed in chinese hamster CCL39 cells assessed stimulation of [35S]GTP-gamma-S-binding; format: functional, cell-based
In short: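 CCL-sst₅ cells grown in DMEM/Ham's F-12 (1:1) with 10% FBS, penicillin/streptomycin and 400 µg/mL G418 at 37 °C, 5% CO₂. Binding was run on 20 µm cryostat sections of membrane pellets. Sections were preincubated 10 min at room temperature in Tris-HCl buffer (pH 8.2) with BSA, bacitracin and MgCl₂. They then went 30 min in the same buffer plus 50 µM GDP.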

Homo sapiens = species on record: Homo sapiens; experiment: Selectivity for human recombinant sst5 receptor over human recombinant sst4 receptor

Sequence of Somatostatin receptor type 3 (P32745 whole entry): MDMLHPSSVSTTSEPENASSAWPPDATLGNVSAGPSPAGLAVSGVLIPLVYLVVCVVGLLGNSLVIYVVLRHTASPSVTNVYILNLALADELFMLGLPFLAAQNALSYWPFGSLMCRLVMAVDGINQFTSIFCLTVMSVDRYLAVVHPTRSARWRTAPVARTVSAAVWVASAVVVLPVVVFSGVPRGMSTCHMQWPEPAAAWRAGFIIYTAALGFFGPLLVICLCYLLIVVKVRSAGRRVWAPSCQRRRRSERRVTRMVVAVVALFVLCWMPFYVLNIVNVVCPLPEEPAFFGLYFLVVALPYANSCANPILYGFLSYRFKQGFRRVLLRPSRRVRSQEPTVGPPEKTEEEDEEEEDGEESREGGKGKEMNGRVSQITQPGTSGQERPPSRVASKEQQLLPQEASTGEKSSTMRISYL
Sequence of Somatostatin receptor type 2 (P30874 whole entry): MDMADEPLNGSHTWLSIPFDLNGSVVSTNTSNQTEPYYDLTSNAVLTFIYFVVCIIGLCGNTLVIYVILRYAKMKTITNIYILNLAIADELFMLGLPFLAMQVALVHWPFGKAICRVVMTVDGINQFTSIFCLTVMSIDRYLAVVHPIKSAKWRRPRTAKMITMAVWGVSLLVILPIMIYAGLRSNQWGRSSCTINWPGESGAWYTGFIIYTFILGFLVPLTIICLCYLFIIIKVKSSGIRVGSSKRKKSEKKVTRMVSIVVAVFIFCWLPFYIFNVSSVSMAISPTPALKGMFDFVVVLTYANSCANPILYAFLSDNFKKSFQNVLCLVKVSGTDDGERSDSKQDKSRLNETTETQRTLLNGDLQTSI
Sequence of Somatostatin receptor type 4 (P31391 whole entry): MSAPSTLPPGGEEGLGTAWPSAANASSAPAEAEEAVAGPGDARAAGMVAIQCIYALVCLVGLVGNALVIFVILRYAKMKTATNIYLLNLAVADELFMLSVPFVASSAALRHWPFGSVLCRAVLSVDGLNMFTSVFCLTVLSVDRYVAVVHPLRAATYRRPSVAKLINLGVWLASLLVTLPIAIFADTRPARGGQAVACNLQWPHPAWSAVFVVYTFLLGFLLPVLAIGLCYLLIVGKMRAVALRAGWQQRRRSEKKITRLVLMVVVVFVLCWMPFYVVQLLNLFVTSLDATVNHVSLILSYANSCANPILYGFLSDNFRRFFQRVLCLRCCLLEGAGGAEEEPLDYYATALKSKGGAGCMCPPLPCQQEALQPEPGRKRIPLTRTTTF
T1 sequence (P35346 whole entry): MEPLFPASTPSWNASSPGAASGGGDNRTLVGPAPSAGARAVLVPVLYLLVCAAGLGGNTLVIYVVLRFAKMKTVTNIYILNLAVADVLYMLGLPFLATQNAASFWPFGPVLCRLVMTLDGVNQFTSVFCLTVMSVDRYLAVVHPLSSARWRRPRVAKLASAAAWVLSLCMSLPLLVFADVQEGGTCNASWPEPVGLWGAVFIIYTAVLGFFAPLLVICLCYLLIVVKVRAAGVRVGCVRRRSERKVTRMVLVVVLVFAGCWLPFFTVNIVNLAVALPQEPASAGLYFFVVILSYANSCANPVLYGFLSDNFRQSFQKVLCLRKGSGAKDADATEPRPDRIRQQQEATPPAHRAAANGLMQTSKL
Sequence of Somatostatin receptor type 1 (P30872 whole entry): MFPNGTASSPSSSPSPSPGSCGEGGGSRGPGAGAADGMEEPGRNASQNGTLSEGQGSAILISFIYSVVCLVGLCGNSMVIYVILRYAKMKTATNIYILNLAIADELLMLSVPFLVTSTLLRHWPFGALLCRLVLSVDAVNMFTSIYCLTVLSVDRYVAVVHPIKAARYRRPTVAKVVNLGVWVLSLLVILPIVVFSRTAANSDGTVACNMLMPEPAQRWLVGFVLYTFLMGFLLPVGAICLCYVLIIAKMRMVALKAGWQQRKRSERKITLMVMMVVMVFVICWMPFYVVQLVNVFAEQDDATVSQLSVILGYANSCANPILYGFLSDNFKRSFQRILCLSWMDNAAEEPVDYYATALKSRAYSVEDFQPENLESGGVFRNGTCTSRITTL

| SMILES | IC50 [1] [nM] | IC50 [2] [nM] | IC50 [3] [nM] | IC50 [4] [nM] | IC50 [5] [nM] | Activity [6] | fold change (FC) (Homo sapiens) |
| --- | --- | --- | --- | --- | --- | --- | --- |
| CC(=O)N[C@@H]1Cc2c([nH]c3ccccc23)CN([C@@H](CCCCN)C(=O)NCc2ccccc2)C1=O | 253 | 292 | > 1000 | 7 | 5 | – | – |
| C[C@@H](NC(=O)[C@H](CCCCN)N1Cc2[nH]c3ccccc3c2C[C@@H](NC(=O)Cc2ccccc2)C1=O)c1ccccc1 | 630 | 770 | 403 | 14 | 50 | – | – |
| CS(=O)(=O)N1CC2(CCN(C(=O)N[C@@H]3Cc4c([nH]c5ccccc45)CN([C@@H](CCCCN)C(=O)NCc4ccccc4)C3=O)CC2)c2ccccc21 | 837 | 327 | 316 | 2.1 | 8 | – | – |
| NCCCC[C@H](C(=O)NCc1ccccc1)N1Cc2[nH]c3ccccc3c2C[C@@H](NC(=O)Cc2ccccc2)C1=O | > 1000 | > 1000 | 910 | 56 | 25 | – | – |
| CC(C)[C@@H]1NC(=O)[C@H](CCCCN)NC(=O)[C@H](Cc2c[nH]c3ccccc23)NC(=O)[C@H](Cc2ccc(O)cc2)NC(=O)[C@H](Cc2ccccc2)NCCNC(=O)CCCN([C@@H](Cc2ccccc2)C(=O)N[C@H](C(N)=O)[C@@H](C)O)C1=O (H-[N(2-aminoethyl)Phe]YWKV[Phe(Nα-(CH2)3CO)]T-NH2; lactam 1-6) | – | – | – | – | – | – | 24 |
| NCCCC[C@@H](C(=O)NCc1ccccc1)N1Cc2[nH]c3ccccc3c2C[C@@H](NC(=O)c2ccc(Cl)cc2)C1=O | 38 | 22 | 162 | 2.3 | 3.7 | – | – |
| NCCCC[C@@H](C(=O)NCc1ccccc1)N1Cc2[nH]c3ccccc3c2C[C@@H](NC(=O)c2ccc(-c3ccccc3)cc2)C1=O | > 1000 | 12 | 54 | 161 | 16 | – | – |
| C[C@@H](O)[C@@H](CO)NC(=O)[C@@H]1C/C=C/C[C@H](NC(=O)[C@H](N)Cc2ccccc2)C(=O)N[C@@H](Cc2ccccc2)C(=O)N[C@H](Cc2c[nH]c3ccccc23)C(=O)N[C@@H](CCCCN)C(=O)N[C@@H](Cc2ccc(OCc3ccccc3)cc2)C(=O)N1 | – | – | – | – | 12 | – | 24 |
| COC(=O)[C@H](CCCCN)N1Cc2[nH]c3ccccc3c2C[C@@H](NC(=O)Cc2ccccc2)C1=O | 962 | 290 | 400 | 2.4 | 13 | – | – |
| NCCCC[C@@H](C(=O)NCc1cccc2ccccc12)N1Cc2[nH]c3ccccc3c2C[C@@H](NC(=O)Cc2ccccc2)C1=O | 387 | 215 | 105 | 17 | 3.5 | – | – |
| NCCCC[C@@H](C(=O)NCc1ccccc1)N1Cc2[nH]c3ccccc3c2C[C@@H](NC(=O)C(c2ccccc2)c2ccccc2)C1=O | 247 | 242 | > 500 | 14 | 8.8 | – | – |

Now from value to molecule:

| IC50 [1] [nM] | IC50 [2] [nM] | IC50 [3] [nM] | IC50 [4] [nM] | IC50 [5] [nM] | Activity [6] | fold change (FC) (Homo sapiens) | SMILES |
| --- | --- | --- | --- | --- | --- | --- | --- |
| 75 | 183 | 50 | 2.4 | 0.6 | Active | – | NCCCC[C@@H](C(=O)NCCc1ccccc1)N1Cc2[nH]c3ccccc3c2C[C@@H](NC(=O)Cc2ccccc2)C1=O |
| 27 | 103 | 182 | 1.3 | 1.8 | – | – | NCCCC[C@@H](C(=O)NCc1ccccc1)N1Cc2[nH]c3ccccc3c2C[C@@H](NC(=O)c2ccccc2)C1=O |
| 105 | > 1000 | 515 | 7 | 0.56 | Active | 10 | CC(=O)N[C@@H]1Cc2c([nH]c3ccccc23)CN([C@@H](CCCCN)C(=O)NCCc2ccccc2)C1=O |
| – | – | – | – | 0.4 | – | – | C[C@H](N)COC(=O)[C@@H](CCCCN)NC(=O)Cc1c(-c2ccc3ccccc3c2)[nH]c2c1ccc1ccccc12 |
| 54 | 10 | 153 | 8.1 | 3.4 | – | – | NCCCC[C@@H](C(=O)NCc1ccccc1)N1Cc2[nH]c3ccccc3c2C[C@@H](NC(=O)CCc2ccccc2)C1=O |
| 372 | 4.2 | 260 | 59 | 3.5 | – | – | NCCCC[C@@H](C(=O)NCc1ccccc1)N1Cc2[nH]c3ccccc3c2C[C@@H](NC(=O)N2CCN(S(=O)(=O)c3ccccc3)CC2)C1=O |
| 76 | 0.73 | 3.9 | 4.4 | 0.86 | – | – | NCCCC[C@@H](C(=O)NCc1ccccc1)N1Cc2[nH]c3ccccc3c2C[C@@H](NC(=O)N2CCC(n3c(=O)[nH]c4ccccc43)CC2)C1=O |
| 379 | 2.1 | 9.1 | 35 | 2.9 | – | – | NCCCC[C@@H](C(=O)NCc1ccccc1)N1Cc2[nH]c3ccccc3c2C[C@@H](NC(=O)N2CCC3(CCc4ccccc43)CC2)C1=O |
| – | – | – | – | 0.3 | – | 200 | NCc1cccc(C[C@@H]2O[C@@H](CC(=O)NCc3ccccc3F)C(=O)N(Cc3ccc(-c4ccccc4)cc3)c3ccccc32)c1 |
| 183 | 452 | 300 | 1 | 3.2 | – | – | C[C@H](NC(=O)[C@H](CCCCN)N1Cc2[nH]c3ccccc3c2C[C@@H](NC(=O)Cc2ccccc2)C1=O)c1ccccc1 |
| 89 | 2.1 | 119 | 6.9 | 1.4 | – | – | NCCCC[C@@H](C(=O)NCc1ccccc1)N1Cc2[nH]c3ccccc3c2C[C@@H](NC(=O)C2CCN(C(=O)c3ccccc3)CC2)C1=O |
